Measurements reported in ChEMBL document CHEMBL2146456, “Identification and characterization of GABA(A) receptor modulatory diterpenes from Biota orientalis that decrease locomotor activity in mice” (J Nat Prod, 2011).
Activity calls are given as the source filed them. No cut-off for these calls is given here.

Columns and labels:
Oocyte [1] = assay: Allosteric modulation of gamma-aminobutyric acid receptor A alpha5beta2gamma2S expressed in Xenopus oocytes assessed as potentiation of GABA-mediated chloride current at 0.1 to 500 uM by voltage clamp analysis relative to control; format: cell-based
Procedure, shortened: (§1)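 Oocytes were injected with α1β2γ2S, α1β3γ2S, α2β2γ2S, α3β2γ2S or α5β2γ2S cRNAs at a 1:1:10 ratio. Two-electrode voltage clamp was run 1–5 days post-injection in HEPES-buffered saline at pH 7.4. Compounds in GABA EC5–10 (3–10 μM) were given by automated fast perfusion: screening at 10 and 100 μM (n = 2), otherwise concentration series. Potentiation = I(GABA+Comp)/IGABA − 1, with nonlinear regression fits.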

Oocyte [2] = assay: Allosteric modulation of gamma-aminobutyric acid receptor A alpha1beta1gamma2S expressed in Xenopus oocytes assessed as potentiation of GABA-mediated chloride current at 0.1 to 500 uM by voltage clamp analysis relative to control; format: cell-based
Procedure, shortened: (§2)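 α1β1γ2S cRNAs (3:1:10) injected into Xenopus oocytes and recorded 1–5 days later by two-microelectrode voltage clamp. Bath was 90 mM NaCl, 1 mM KCl, 1 mM MgCl2, 1 mM CaCl2, 5 mM HEPES, pH 7.4. Compound was co-applied by fast perfusion with GABA at EC5–10 (3–10 μM). Enhancement = I(GABA+Comp)/IGABA − 1. Concentration-response curves fitted by nonlinear regression.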

Oocyte [3] = assay: Agonist activity at gamma-aminobutyric acid receptor A alpha2beta2gamma2S expressed in Xenopus oocytes assessed as potentiation of GABA-mediated chloride current by voltage clamp analysis; format: functional, cell-based; procedure, shortened: as §1
[4] = biological target: T1, GABA-A receptor; GABA-A site (alpha1/beta2 interface) (Homo sapiens) (UniProt P14867+P47870); assay: Allosteric modulation of gamma-aminobutyric acid receptor A alpha1beta2 expressed in Xenopus oocytes assessed as potentiation of GABA-mediated chloride current at 30 uM by voltage clamp analysis; format: cell-based; conditions: Oocyte
Oocyte [5] = assay: (§3) Allosteric modulation of gamma-aminobutyric acid receptor A alpha1beta2gamma2S expressed in Xenopus oocytes assessed as potentiation of GABA-mediated chloride current by voltage clamp analysis; format: cell-based; procedure, shortened: as §1
[6] = as §3; format: cell-based; conditions: Oocyte; procedure, shortened: as §1
Oocyte [7] = assay: Agonist activity at gamma-aminobutyric acid receptor A alpha5beta2gamma2S expressed in Xenopus oocytes assessed as potentiation of GABA-mediated chloride current by voltage clamp analysis; format: functional, cell-based; procedure, shortened: as §1
Oocyte [8] = assay: Allosteric modulation of gamma-aminobutyric acid receptor A alpha1beta2gamma2S expressed in Xenopus oocytes assessed as potentiation of GABA-mediated chloride current at 100 uM by voltage clamp analysis; format: cell-based; procedure, shortened: as §1
Oocyte [9] = assay: Allosteric modulation of gamma-aminobutyric acid receptor A alpha3beta2gamma2S expressed in Xenopus oocytes assessed as potentiation of GABA-mediated chloride current at 0.1 to 500 uM by voltage clamp analysis relative to control; format: cell-based; procedure, shortened: as §1
Oocyte [10] = assay: Allosteric modulation of gamma-aminobutyric acid receptor A alpha2beta2gamma2S expressed in Xenopus oocytes assessed as potentiation of GABA-mediated chloride current at 0.1 to 500 uM by voltage clamp analysis relative to control; format: cell-based; procedure, shortened: as §1
Oocyte [11] = assay: Agonist activity at gamma-aminobutyric acid receptor A alpha3beta2gamma2S expressed in Xenopus oocytes assessed as potentiation of GABA-mediated chloride current by voltage clamp analysis; format: functional, cell-based; procedure, shortened: as §1
Oocyte [12] = assay: (§4) Allosteric modulation of gamma-aminobutyric acid receptor A alpha2beta2gamma2S expressed in Xenopus oocytes assessed as potentiation of GABA-mediated chloride current by voltage clamp analysis; format: cell-based; procedure, shortened: as §1
[13] = as §4; format: cell-based; conditions: Oocyte; procedure, shortened: as §1
Oocyte [14] = assay: Agonist activity at gamma-aminobutyric acid receptor A alpha1beta2gamma2S expressed in Xenopus oocytes assessed as potentiation of GABA-mediated chloride current by voltage clamp analysis; format: functional, cell-based; procedure, shortened: as §1
Oocyte [15] = assay: Agonist activity at gamma-aminobutyric acid receptor A alpha1beta1gamma2S expressed in Xenopus oocytes assessed as potentiation of GABA-mediated chloride current at 300 uM by voltage clamp analysis; format: functional, cell-based; procedure, shortened: as §2
Oocyte [16] = assay: Allosteric modulation of gamma-aminobutyric acid receptor A alpha1beta2gamma2S expressed in Xenopus oocytes assessed as potentiation of GABA-mediated chloride current at 30 uM by voltage clamp analysis; format: cell-based; procedure, shortened: as §1
Oocyte [17] = assay: (§5) Allosteric modulation of gamma-aminobutyric acid receptor A alpha5beta2gamma2S expressed in Xenopus oocytes assessed as potentiation of GABA-mediated chloride current by voltage clamp analysis relative to control; format: cell-based; procedure, shortened: as §1
[18] = as §5; format: cell-based; conditions: Oocyte; procedure, shortened: as §1
Oocyte [19] = assay: (§6) Allosteric modulation of gamma-aminobutyric acid receptor A alpha3beta2gamma2S expressed in Xenopus oocytes assessed as potentiation of GABA-mediated chloride current by voltage clamp analysis; format: cell-based; procedure, shortened: as §1
[20] = as §6; format: cell-based; conditions: Oocyte; procedure, shortened: as §1
Oocyte [21] = assay: (§7) Allosteric modulation of gamma-aminobutyric acid receptor A alpha1beta1gamma2S expressed in Xenopus oocytes assessed as potentiation of GABA-mediated chloride current by voltage clamp analysis; format: cell-based; procedure, shortened: as §2
[22] = as §7; format: cell-based; conditions: Oocyte; procedure, shortened: as §2
Oocyte [23] = assay: Agonist activity at gamma-aminobutyric acid receptor A alpha1beta3gamma2S expressed in Xenopus oocytes assessed as potentiation of GABA-mediated chloride current by voltage clamp analysis; format: functional, cell-based; procedure, shortened: as §1
[24] = biological target: T1, GABA-A receptor; GABA-A site (alpha1/beta2 interface) (Homo sapiens); assay: Allosteric modulation of gamma-aminobutyric acid receptor A alpha1beta2 expressed in Xenopus oocytes assessed as potentiation of GABA-mediated chloride current at 100 uM by voltage clamp analysis; format: cell-based; conditions: Oocyte
Oocyte [25] = assay: Allosteric modulation of gamma-aminobutyric acid receptor A alpha1beta3gamma2S expressed in Xenopus oocytes assessed as potentiation of GABA-mediated chloride current at 0.1 to 500 uM by voltage clamp analysis relative to control; format: cell-based; procedure, shortened: as §1
Oocyte [26] = assay: Allosteric modulation of gamma-aminobutyric acid receptor A alpha1beta2gamma2S expressed in Xenopus oocytes assessed as potentiation of GABA-mediated chloride current at 500 uM by voltage clamp analysis relative to control; format: cell-based; procedure, shortened: as §1
Oocyte [27] = assay: (§8) Allosteric modulation of gamma-aminobutyric acid receptor A alpha1beta3gamma2S expressed in Xenopus oocytes assessed as potentiation of GABA-mediated chloride current by voltage clamp analysis; format: cell-based; procedure, shortened: as §1
[28] = as §8; format: cell-based; conditions: Oocyte; procedure, shortened: as §1
Oocyte [29] = assay: Ratio of isopimaric acid EC50 to compound EC50 for gamma-aminobutyric acid receptor A alpha5beta2gamma2S expressed in Xenopus oocytes assessed as potentiation of GABA-mediated chloride current by voltage clamp analysis; format: cell-based
Oocyte [30] = assay: Ratio of isopimaric acid Imax to compound Imax for gamma-aminobutyric acid receptor A alpha1beta1gamma2S expressed in Xenopus oocytes assessed as potentiation of GABA-mediated chloride current at 0.1 to 500 uM by voltage clamp analysis; format: cell-based
Oocyte [31] = assay: Ratio of isopimaric acid Imax to compound Imax for gamma-aminobutyric acid receptor A alpha3beta2gamma2S expressed in Xenopus oocytes assessed as potentiation of GABA-mediated chloride current at 0.1 to 500 uM by voltage clamp analysis; format: cell-based
Oocyte [32] = assay: Allosteric modulation of gamma-aminobutyric acid receptor A alpha1beta2gamma2S expressed in Xenopus oocytes assessed as potentiation of GABA-mediated chloride current at 0.1 to 500 uM by voltage clamp analysis relative to control; format: cell-based
Procedure, shortened: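 Two-electrode voltage clamp on Xenopus oocytes injected with α1, β2, γ2S cRNA at a 1:1:10 ratio, recorded on days 1–5 at a holding potential of […]. Bath: 90 mM NaCl, 1 mM KCl, 1 mM MgCl2, 1 mM CaCl2, 5 mM HEPES pH 7.4. Compound was co-applied by fast perfusion with GABA EC5-10 (typically 3–10 μM). Potentiation was calculated as I(GABA+Comp)/IGABA − 1, and concentration-response curves were fitted by nonlinear regression.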

Oocyte [33] = assay: Ratio of isopimaric acid Imax to compound Imax for gamma-aminobutyric acid receptor A alpha1beta2gamma2S expressed in Xenopus oocytes assessed as potentiation of GABA-mediated chloride current at 0.1 to 500 uM by voltage clamp analysis; format: cell-based
Mus musculus [34] = assay: Anxiolytic activity in C57Bl/6N mouse assessed as ambulation distance at 30 mg/kg, ip measured after 30 mins by open field test ( Rvb = 31.8 +/- 1.7 m); format: functional; conditions: route intraperitoneal
Oocyte [35] = assay: Ratio of isopimaric acid EC50 to compound EC50 for gamma-aminobutyric acid receptor A alpha1beta1gamma2S expressed in Xenopus oocytes assessed as potentiation of GABA-mediated chloride current by voltage clamp analysis; format: cell-based
Oocyte [36] = assay: Ratio of isopimaric acid Imax to compound Imax for gamma-aminobutyric acid receptor A alpha1beta3gamma2S expressed in Xenopus oocytes assessed as potentiation of GABA-mediated chloride current at 0.1 to 500 uM by voltage clamp analysis; format: cell-based
Oocyte [37] = assay: Ratio of isopimaric acid EC50 to compound EC50 for gamma-aminobutyric acid receptor A alpha1beta3gamma2S expressed in Xenopus oocytes assessed as potentiation of GABA-mediated chloride current by voltage clamp analysis; format: cell-based
Mus musculus [38] = assay: Anxiolytic activity in C57Bl/6N mouse assessed as ambulation distance at 3 mg/kg, ip measured after 30 mins by open field test ( Rvb = 31.8 +/- 1.7 m); format: functional; conditions: route intraperitoneal
Oocyte [39] = assay: Ratio of isopimaric acid EC50 to compound EC50 for gamma-aminobutyric acid receptor A alpha3beta2gamma2S expressed in Xenopus oocytes assessed as potentiation of GABA-mediated chloride current by voltage clamp analysis; format: cell-based
Oocyte [40] = assay: Ratio of isopimaric acid EC50 to compound EC50 for gamma-aminobutyric acid receptor A alpha2beta2gamma2S expressed in Xenopus oocytes assessed as potentiation of GABA-mediated chloride current by voltage clamp analysis; format: cell-based
Oocyte [41] = assay: Ratio of isopimaric acid Imax to compound Imax for gamma-aminobutyric acid receptor A alpha2beta2gamma2S expressed in Xenopus oocytes assessed as potentiation of GABA-mediated chloride current at 0.1 to 500 uM by voltage clamp analysis; format: cell-based
Oocyte [42] = assay: Ratio of isopimaric acid Imax to compound Imax for gamma-aminobutyric acid receptor A alpha5beta2gamma2S expressed in Xenopus oocytes assessed as potentiation of GABA-mediated chloride current at 0.1 to 500 uM by voltage clamp analysis; format: cell-based
Oocyte [43] = assay: Ratio of isopimaric acid EC50 to compound EC50 for gamma-aminobutyric acid receptor A alpha1beta2gamma2S expressed in Xenopus oocytes assessed as potentiation of GABA-mediated chloride current by voltage clamp analysis; format: cell-based

Structure (SMILES): C=C[C@@]1(C)CC[C@H]2C(=CC[C@@H]3[C@]2(C)CCC[C@@]3(C)C(=O)O)C1 [ISOPIMARIC ACID]
- Imax (Oocyte [1]): 472%
- Imax (Oocyte [2]): 716%
- Activity (Oocyte [3]): inactive
- Activity [4]: Active
- Activity (Oocyte [5]): Dose-dependent effect
- EC50 [6]: 142 µM
- Activity (Oocyte [7]): inactive
- Activity (Oocyte [8]): Active
- Imax (Oocyte [9]): 1070%
- Imax (Oocyte [10]): 1030%
- Activity (Oocyte [11]): inactive
- Activity (Oocyte [12]): Dose-dependent effect
- EC50 [13]: 365 µM
- Activity (Oocyte [14]): inactive
- Activity (Oocyte [15]): inactive
- Activity (Oocyte [16]): Active
- Activity (Oocyte [17]): Dose-dependent effect
- EC50 [18]: 317 µM
- Activity (Oocyte [19]): Dose-dependent effect
- EC50 [20]: 724 µM
- Activity (Oocyte [21]): Dose-dependent effect
- EC50 [22]: 290 µM
- Activity (Oocyte [23]): inactive
- Activity [24]: Active
- Imax (Oocyte [25]): 476%
- Imax (Oocyte [26]): 425%
- Activity (Oocyte [27]): Dose-dependent effect
- EC50 [28]: 257 µM

Structure (SMILES): C=C[C@]1(C)C=C2CC[C@@H]3[C@](C)(CCC[C@@]3(C)C(=O)O)[C@H]2CC1 [SANDARACOPIMARIC ACID]
- Imax (Oocyte [1]): 513%
- Ratio EC50 (Oocyte [29]): 7.79
- Imax (Oocyte [2]): 502%
- Activity (Oocyte [3]): inactive
- Activity [4]: Active
- Activity (Oocyte [5]): Dose-dependent effect
- EC50 [6]: 33.3 µM
- Activity (Oocyte [7]): inactive
- Activity (Oocyte [8]): Active
- Imax (Oocyte [9]): 1100%
- Imax (Oocyte [10]): 1090%
- Ratio (Oocyte [30]): 1.43
- Activity (Oocyte [11]): inactive
- Activity (Oocyte [12]): Dose-dependent effect
- EC50 [13]: 31.2 µM
- Ratio (Oocyte [31]): 0.98
- Imax (Oocyte [32]): 856%
- Ratio (Oocyte [33]): 0.5
- Activity (Oocyte [14]): inactive
- Activity (Mus musculus [34]): 22.3 m
- Activity (Oocyte [15]): inactive
- Ratio EC50 (Oocyte [35]): 6.02
- Ratio (Oocyte [36]): 0.92
- Activity (Oocyte [16]): Active
- Ratio EC50 (Oocyte [37]): 10.3
- Activity (Mus musculus [38]): 25.1 m
- Activity (Oocyte [17]): Dose-dependent effect
- EC50 [18]: 40.7 µM
- Ratio EC50 (Oocyte [39]): 12.8
- Ratio EC50 (Oocyte [40]): 11.7
- Activity (Oocyte [19]): Dose-dependent effect
- EC50 [20]: 56.6 µM
- Activity (Oocyte [21]): Dose-dependent effect
- EC50 [22]: 48.1 µM
- Ratio (Oocyte [41]): 0.94
- Activity (Oocyte [23]): inactive
- Activity [24]: Active
- Imax (Oocyte [25]): 520%
- Ratio (Oocyte [42]): 0.92
- Ratio EC50 (Oocyte [43]): 4.25
- Activity (Oocyte [27]): Dose-dependent effect
- EC50 [28]: 24.9 µM
